Here are results for 41 compounds from ChEMBL document CHEMBL1145200, “4-Benzyl and 4-benzoyl-3-dimethylaminopyridin-2(1H)-ones: in vitro evaluation of new C-3-amino-substituted and C-5,6-alkyl-substituted analogues against clinically important HIV mutant strains” (J Med Chem, 2005).

The test system of assay [1] is Human immunodeficiency virus 1. As to the kind of experiment: In vitro inhibitory concentration against HIV-1 Y181C mutant strain. The assay is classed as functional, organism-based. An outline of the steps: (§1)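 MT4 human T-lymphoblastoid cells, grown in RPMI 1640 with 10% fetal calf serum and antibiotics at 37 °C under 5% CO2. Mutant HIV-1 strains were added at 200 CCID50/well with 30 000 cells/well across a compound concentration range. After 5 days at 37 °C, viability was read by MTT colorimetry. EC50 is the concentration giving 50% infection relative to the drug-free control.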

Assay [2] concerns Human immunodeficiency virus 1. In words: Selective index value (ratio of CC50 to IC50 value)against HIV LAI cell line. The assay is classed as functional. Put shortly: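 Ratio of CC50 to IC50 against LAI. CC50 came from mock-infected MT4 cultures (30 000 cells/well) given the same compound concentration range, run in parallel with LAI-infected cultures (200 CCID50/well). Incubation was 5 days at 37 °C in 5% CO2, with MTT viability read-out.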

Assay [3] deals with Human immunodeficiency virus 1. As to the kind of experiment: In vitro inhibitory concentration against HIV K103N mutant strain. The assay is classed as functional, organism-based. An outline of the steps: as §1
Assay [4] concerns Human immunodeficiency virus 1. As to the kind of experiment: In vitro inhibitory concentration against HIV LAI cell line. The assay is classed as functional, organism-based. Conditions: Human immunodeficiency virus 1, LAI. An outline of the steps:
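HIV-1 LAI was added at 200 CCID50/well to MT4 human T-lymphoblastoid cells (30 000 cells/well) across a concentration range of compound. Cells were grown in RPMI 1640 with 10% fetal calf serum and antibiotics. After 5 days at 37 °C in 5% CO2, cell viability was read by MTT colorimetry. EC50 was the concentration giving 50% infection versus the drug-free control.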

For assay [5], the system named is Human immunodeficiency virus 1. In words: In vitro inhibitory concentration against HIV Y188L mutant strain. The assay is classed as functional, organism-based. An outline of the steps: as §1
Assay [6] has as its system Human immunodeficiency virus 1. As to the kind of experiment: In vitro inhibitory concentration against HIV L100I mutant strain. The assay is classed as functional, organism-based. An outline of the steps: as §1

With `CCC(=O)Nc1c(Cc2cc(C)cc(C)c2)c(CC)c(C)[nH]c1=O`, the IC50 in assay [1] came to 100000 nM; in assay [3], 100000 nM; in assay [4], 3980 nM. In assay [2], the SI came out at 25.
Regarding `CCc1c(C)[nH]c(=O)c(NC(C)=O)c1Cc1cc(C)cc(C)c1`, the IC50 in assay [1] was 25100 nM; in assay [3], 20000 nM; in assay [5], 100 µM; in assay [4], 398 nM. Also, the SI in assay [2] stood at 251.
In the same order, the values of `CCNc1c(Cc2cc(C)cc(C)c2)c(CC)c(C)[nH]c1=O` are 100000 nM, 316 nM, 100 µM, 16 nM and 126.
In the case of `CCCN(C)c1c(Cc2cc(C)cc(C)c2)c(CC)c(C)[nH]c1=O`, the IC50 worked out at 398 nM in assay [1], 100 nM in assay [3] and 16 nM in assay [4]. Also, the SI in assay [2] worked out at 6310.
`CCOCCN(C)c1c(Cc2cccc(C)c2)c(CC)c(C)[nH]c1=O`: the SI in assay [2] amounted to 7940. In assay [4], the half-inhibitory concentration (IC50) turned out to be 13 nM.
Take `CCCc1c(C)[nH]c(=O)c(N(C)C)c1Cc1cc(C)cc(C)c1`: the IC50 in assay [1] came out at 316 nM; in assay [3] it was 79 nM; in assay [5], 0.631 µM; in assay [4], 50 nM. In addition, the SI in assay [2] was 2000.
In the case of `CCc1c(C)nc(O)c(N(C)C)c1C(=O)c1cccc(C)c1`, the SI in assay [2] amounted to 39800. Besides, the results for the IC50 in assay [5] and in assay [4] were 2 µM and 2.5 nM, respectively.
As for `CCc1c(C)[nH]c(=O)c(N(CC)CC)c1Cc1cc(C)cc(C)c1`, the IC50 in assay [1] worked out at 1260 nM; in assay [3], 398 nM; in assay [5], 2.51 µM; in assay [4], 16 nM. Further, the SI in assay [2] was determined as 6310.
On to `CCc1c(C)[nH]c(=O)c(N2CCCCC2)c1Cc1cc(C)cc(C)c1`, for which the IC50 is 39800 nM in assay [1], 63100 nM in assay [3] and 631 nM in assay [4]. The SI in assay [2] worked out at 158.
Turning to `CCc1c(C)[nH]c(=O)c(N(C)CCCO)c1Cc1cccc(C)c1`, the 50% inhibitory concentration (IC50) was determined as 1580 nM in assay [1], 316 nM in assay [3], 5.01 µM in assay [5] and 3 nM in assay [4]. Further, in assay [2], the SI was found to be 31600.
Take `COCCCc1c(C)nc(O)c(N(C)C)c1C(=O)c1cc(C)cc(C)c1`: the IC50 is 50 nM in assay [1]; 10 nM in assay [3]; 8 nM in assay [6]; 0.2 µM in assay [5]; 2 nM in assay [4]. For the same compound, the SI in assay [2] amounted to 12600.
Regarding `CCc1[nH]c(=O)c(N(C)C)c(Cc2cc(C)cc(C)c2)c1C`, the IC50 was determined as 251 nM in assay [1], 100 nM in assay [3], 5.01 µM in assay [5] and 10 nM in assay [4]. Moreover, the SI in assay [2] worked out at 10000.
The like results for `CCc1c(C)[nH]c(=O)c(N(C)CCO)c1Cc1cccc(C)c1` were, in that order, 1260 nM, 794 nM, 12.6 µM, 5 nM and 7940.
Regarding `CCCCNc1c(Cc2cc(C)cc(C)c2)c(CC)c(C)[nH]c1=O`, the figures for the IC50 in assay [1], in assay [3] and in assay [4] were 5010 nM, 2000 nM and 126 nM, respectively. Besides, the SI in assay [2] was 398.
On to `CCc1c(C)[nH]c(=O)c(N(C)CCCCCO)c1Cc1cc(C)cc(C)c1`, for which the IC50 in assay [1] turned out to be 126 nM; in assay [3], 100 nM; in assay [5] it was 2.51 µM; in assay [4], 4 nM. Besides, the SI in assay [2] stood at 12600.
In the same order, the values of `Cc1cccc(C(=O)c2c(C)c(C)nc(O)c2N(C)C)c1` are 2000 nM, 398 nM, 50.1 µM, 16 nM and 6310.
As for `CCc1c(C)[nH]c(=O)c(NC(=S)Nc2ccccc2)c1Cc1cccc(C)c1`, the SI in assay [2] stood at 25. In assay [4], the half-inhibitory concentration (IC50) amounted to 3160 nM.
As to `CCc1c(C)nc(O)c(NC(=S)NC(=O)c2ccccc2)c1Cc1cccc(C)c1`, the IC50 worked out at 100000 nM in assay [1], 100000 nM in assay [3], 100 µM in assay [5] and 6310 nM in assay [4]. For the same compound, in assay [2], the SI is 16.
`CCc1c(C)[nH]c(=O)c(NCc2ccccc2)c1Cc1cc(C)cc(C)c1`: the results for the IC50 in assay [1], in assay [3] and in assay [4] were 10000 nM, 3160 nM and 251 nM, respectively. Also, the SI in assay [2] came out at 251.
Consider `CCc1c(C)[nH]c(=O)c(N(C)CCCC#N)c1Cc1cccc(C)c1`, for which the IC50 worked out at 2000 nM in assay [1], 316 nM in assay [3], 3.16 µM in assay [5] and 5 nM in assay [4]. For the same compound, the SI in assay [2] was determined as 12600.
The like results for `Cc1cc(C)cc(Cc2cc(C)[nH]c(=O)c2N(C)C)c1` were, in that order, 79400 nM, 31600 nM, 100 µM, 398 nM and 251.
In the same order, the values of `Cc1cc(C)cc(Cc2c(CC(C)C)c(C)[nH]c(=O)c2N(C)C)c1` are 158 nM, 63 nM, 0.398 µM, 50 nM and 2000.
With `CCNC(=S)Nc1c(Cc2cccc(C)c2)c(CC)c(C)[nH]c1=O`, the SI in assay [2] stood at 4. The same compound showed a 50% inhibitory concentration (IC50) in assay [4] of 25100 nM.
`CCc1c(C)[nH]c(=O)c(N2CCOCC2)c1Cc1cc(C)cc(C)c1`: the IC50 in assay [1] was found to be 10000 nM; in assay [3] it was 100000 nM; in assay [4] it was 158 nM. The SI in assay [2] was determined as 251.
Turning to `CCc1c(C)[nH]c(=O)c(N(C)CCCSC)c1Cc1cc(C)cc(C)c1`, the values for the IC50 in assay [1], in assay [3] and in assay [4] were 501 nM, 1000 nM and 25 nM, respectively. For the same compound, in assay [2], the SI is 398.
The like results for `CCCCN(CCCC)c1c(Cc2cc(C)cc(C)c2)c(CC)c(C)[nH]c1=O` were, in that order, 100000 nM, 100000 nM, 50100 nM and 2.
As for `CCc1c(C)[nH]c(=O)c(N(C)CC#N)c1Cc1cccc(C)c1`, the concentration for half-maximal inhibition (IC50) worked out at 1580 nM in assay [1], 316 nM in assay [3], 12.6 µM in assay [5] and 4 nM in assay [4]. In addition, the SI in assay [2] stood at 25100.
Turning to `CCc1c(C)[nH]c(=O)c(NC=O)c1Cc1cc(C)cc(C)c1`, the IC50 in assay [1] came to 7940 nM; in assay [3] it was 794 nM; in assay [5] it was 0.316 µM; in assay [4] it was 79 nM. Also, the SI in assay [2] was 1260.
As to `CCc1c(C)[nH]c(=O)c(NC)c1Cc1cc(C)cc(C)c1`, the half-inhibitory concentration (IC50) was found to be 1000 nM in assay [1], 79 nM in assay [3], 2 µM in assay [5] and 10 nM in assay [4]. In addition, in assay [2], the SI was 5010.
In the same order, the values of `CCc1c(C)[nH]c(=O)c(-n2cccc2)c1Cc1cc(C)cc(C)c1` are 1260 nM, 398 nM, 2 µM, 12.6 nM and 1260.
`CCc1nc(O)c(N(C)C)c(C(=O)c2cccc(C)c2)c1C`: the SI in assay [2] worked out at 1000. In addition, inhibition in assay [4] was half-maximal at 100 nM (IC50).
As for `CCc1c(C)[nH]c(=O)c(N(Cc2ccccc2)Cc2ccccc2)c1Cc1cc(C)cc(C)c1`, the values for the IC50 in assay [1], in assay [3] and in assay [4] were 79400 nM, 50100 nM and 100000 nM, respectively. In addition, the SI in assay [2] came to 1.
Turning to `CCc1c(C)[nH]c(=O)c(N(C)CCCCCO)c1Cc1cccc(C)c1`, the IC50 in assay [1] amounted to 1580 nM; in assay [3] it was 501 nM; in assay [5], 5.01 µM; in assay [4], 10 nM. Also, the SI in assay [2] came to 6310.
As to `Cc1cc(C)cc(Cc2c(C)c(C)[nH]c(=O)c2N(C)C)c1`, the IC50 in assay [1] was found to be 398 nM; in assay [3], 398 nM; in assay [5] it was 3.16 µM; in assay [4] it was 5 nM. Besides, the SI in assay [2] worked out at 2000.
Regarding `Cc1cc(C)cc(Cc2c(C)c(C(C)C)[nH]c(=O)c2N(C)C)c1`, the SI in assay [2] was determined as 126. In assay [4], this compound displayed an IC50 of 794 nM.
With `COCCc1c(C)nc(O)c(N(C)C)c1C(=O)c1cccc(C)c1`, the IC50 in assay [1] is 1260 nM; in assay [3], 158 nM; in assay [5] it was 10 µM; in assay [4], 4 nM. In assay [2], the SI stood at 7940.
On to `CCc1c(C)[nH]c(=O)c(NC(N)=S)c1Cc1cccc(C)c1`, for which the SI in assay [2] turned out to be 316. In assay [4], this compound showed a concentration for half-maximal inhibition (IC50) of 316 nM.
Take `Cc1cc(C)cc(Cc2cc[nH]c(=O)c2N(C)C)c1`: the IC50 was 100000 nM in assay [1], 39800 nM in assay [3] and 7940 nM in assay [4]. Besides, the SI in assay [2] was 10.
Consider `CCc1c(C)[nH]c(=O)c(N(C)CCC#N)c1Cc1cccc(C)c1`, for which, in assay [2], the SI turned out to be 6310. The compound further yielded a half-inhibitory concentration (IC50) in assay [4] of 16 nM.
Consider `CCCNc1c(Cc2cc(C)cc(C)c2)c(CC)c(C)[nH]c1=O`, for which the IC50 in assay [1] worked out at 15800 nM; in assay [3], 1580 nM; in assay [5], 100 µM; in assay [4], 20 nM. Moreover, the SI in assay [2] is 398.
As to `CCCC(=O)Nc1c(Cc2cc(C)cc(C)c2)c(CC)c(C)[nH]c1=O`, the IC50 in assay [1], in assay [3] and in assay [4] was 100000 nM in each case. Further, in assay [2], the SI is 1.

As a reminder, the IC50 is the concentration needed to halve the response being measured. Lower therefore signals greater potency.
